Screening data (PubChem BioAssay)
CSC inhib: cancer stem cell viability inhibitors, primary screen, luminescence. inhibition, % at 7.5 µM. actives 1.1% (n = 300,000). cancer stem cell-like cells viability; in the data active means inhibition above about 75%; inconclusive means no clear call, values can overlap the other calls; tested in HMLE shEcad cells
Beta apoptosis: inhibitors of cytokine-induced beta cell apoptosis, primary screen, luminescence; INS-1E cytokine-induced death, ATP luminescence, 48 h; percent of positive-control rescue, neutral wells zero; protection from apoptosis, % (no concentration beside the values); actives 0.8% (n = 300,000);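 active means Every replicate reaches about 75%, or at least half do and their mean reaches it too, limit read from the data; inconclusive means At least half of replicates reach the limit but their mean does not; inactive means Under half of replicates reach the limit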;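 further: 0% = cytokine-treated negative control wells and 100% = positive control rescue; higher means more ATP so stronger rescue from cytokine killing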
SUMO Mot1 rescue: yeast Mot1-301 growth rescue at high temperature, primary screen, SUMOylation pathway inhibitor project, S. cerevisiae, ATP luminescence, 38.5C. actives 1% (n = 320,000). AID 2716, 2010. S. cerevisiae Mot1-301 growth rescue; percent above DMSO median, 100 means doubled. growth rescue, % at 18.8 µM;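 active means every valid replicate shows activation above 250% relative to neutral control wells; inactive means the rest, any valid replicate at or below 250%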;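 further: OY570 slx delta 5 strain wells were the positive control but not used for scaling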
T cruzi repl: inhibitors of intracellular T. cruzi growth, primary screen, luminescence, NIH3T3 host cells. inhibition, % (test concentration not listed). actives 1.4% (n = 300,000). T. cruzi beta-gal in NIH3T3, 90 h;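 active means mean inhibition across valid replicates above about 55%, limit read from the data; inconclusive means mean below that limit but half or more replicates reach it; inactive means mean below it, under half of replicates reach it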;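 further: signal also drops with host cell toxicity which is not excluded here; 0% = plate median of DMSO wells and 100% = zero luminescence signal; higher percent means less beta-gal luminescence so fewer parasites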
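System – NIH/3T3 host cells with β-galactosidase reporter T. cruzi · Doses – single 50 nL compound addition per well in DMSO · Reagent – 5000 T. cruzi trypomastigotes/well · Medium – Low-serum DMEM with 2% FBS · Timing – ≥90 h infection period, 3 h prior cell attachment · Evaluation – parasite load inhibition, % · Technique – GalScreen luminescence, 60 min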
Efflux pump mplx: inhibitors of Candida efflux pumps in yeast, primary screen, S. cerevisiae, Nile Red, multiplex | AID 485275, 2010 | actives 0.44% (n = 330,000) | S. cerevisiae Candida pump triplex | inhibition, % at 10 µM;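 active means plate passing quality check with inhibition over a set limit, or well fluorescence over plate mean plus 4 SD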;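 further: Nile Red retained in pooled yeast measured as flow cytometry median fluorescence; 0% = buffer negative control and 100% = Enniatin B positive control; higher means more Nile Red kept so more efflux inhibition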
WT yeast gro inh: growth inhibition of WT strain, primary screen, mitochondrial fusion inhibitor project, WT and mutant strains, chemical genetic; mitochondrial fusion phenotypic screen; inhibition, % at 10 µM; actives 2.1% (n = 190,000); AID 1362, 2008; in the data active means inhibition above about 58%; tested in S. cerevisiae
Yeast cmpd fluor: counter-screen for efflux pump inhibitors: compound fluorescence | fluorescence ratio to DMSO, % at 10 µM | S. cerevisiae AD/pABC3, flow cytometry | shares compounds with Efflux pump mplx | actives 4% (n = 1,700);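 active means fluorescence ratio to DMSO above its plate's cutoff, the plate mean ratio plus 5 SD, cut at about 210% in these data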;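 further: unstained yeast with no Nile Red so the signal is compound autofluorescence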
CaMdr1 efflux inh: inhibitors of Candida albicans Mdr1 efflux, confirmation, flow cytometry, singleplex, Cherry Pick1 set | AID 588518, 2011 | shares compounds with Efflux pump mplx | actives 1% (n = 1,700) | inhibition, % at 10 µM | S. cerevisiae AD/CaMDR1, Nile Red efflux; in the data active means inhibition above about 26%;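 further: 0% = DMSO vehicle and 100% = reference inhibitor; higher means more Nile Red retained so more efflux inhibition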
Cdr2 pump inh: inhibitors of Candida albicans Cdr2 efflux pump, confirmation, S. cerevisiae AD/CaCDR2, flow cytometry, cherry pick 1, singleplex | actives 4% (n = 1,700) | Nile Red retention | Nile Red retention ratio vs DMSO, % at 10 µM | shares compounds with Efflux pump mplx; in the data active means Nile Red retention ratio vs DMSO above about 190%;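 further: higher ratio means more blocking of Cdr2 efflux of the dye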
Cdr1 pump inh: inhibitors of Candida albicans Cdr1 efflux pump, confirmation, S. cerevisiae AD/CaCDR1, flow cytometry, cherry pick 1, singleplex. inhibition, % at 10 µM. Nile Red efflux. shares compounds with Efflux pump mplx. actives 1% (n = 1,700). AID 588522, 2011;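 active means inhibition above the screen-wide mean plus twice its standard deviation, cut at about 32% in these data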
* marks the source's active call; other numbers are inactive results; ? = inconclusive; / = not tested or not shown; + = active, no number. In the library only some 4.8% were active in any assay of this set; here they are far more common.

SMILES	CSC inhib	Beta apoptosis	SUMO Mot1 rescue	T cruzi repl	Efflux pump mplx	WT yeast gro inh	Yeast cmpd fluor	CaMdr1 efflux inh	Cdr2 pump inh	Cdr1 pump inh
COc1cc(NC(=O)Cc2nn(C)c(=O)c3ccccc23)cc(OC)c1	-4.6	/	-5.7	-16.9	0.0	15.3	/	/	/	/
N#C/C(=C/c1ccco1)c1nc2ccccc2s1	11.0	-7.5	0.8	-4.3	-0.2	29.6	98.9	-0.3	106.3	0.1
O=C(CSc1ccccn1)N1CCc2ccccc21	7.6	-0.3	-3.7	-11.3	-0.1	9.6	/	/	/	/
Cc1c(Br)cccc1NC(=O)c1sccc1-n1cccc1	/	/	/	17.8	/	-4.0	/	/	/	/
Cc1cc(C)c(NC(=O)COC(=O)c2ccncc2)c(C)c1	4.4	-1.3	22.5	/	-0.1	/	/	/	/	/
CCOC(=O)C1=C(C(F)(F)F)Nc2ncnn2C1c1cc(OC)ccc1OC (stereo not given)	-2.5	-7.8	9.6	3.4	-0.1	-12.2	/	/	/	/
COc1ccc(NC(=O)/C(C#N)=C/c2ccc(OCc3ccccc3F)cc2)cc1	4.0	4.4	7.2	-16.7	6.5*	9.1	95.5	0.0	100.1	-0.1
CCc1ccc(C2C(C(=O)O)c3ccccc3C(=O)N2C)cc1 (stereo not given)	-7.4	2.6	-2.1	-14.9	1.9*	-18.5	104.6	-0.1	99.7	0.0
CCC(Oc1ccccc1)C(=O)N(C)CC(=O)N(CC(C)C)c1c(N)n(CC(C)C)c(=O)[nH]c1=O (stereo not given)	/	0.6	3.3	-7.1	0.0	/	/	/	/	/
COCCN(C(=O)COC(=O)c1cc2ccccc2cc1O)c1c(N)n(Cc2ccccc2)c(=O)[nH]c1=O	-2.6	-3.6	-5.9	-3.5	0.0	/	/	/	/	/
COc1ccc(CNC(=O)/C=C/C(=O)O)cc1OC	-17.8	3.4	-9.5	-5.9	5.5*	-11.1	101.4	-0.1	95.6	-0.1
CC(NC(=O)CCSCCC(=O)NC(C)c1ccccc1)c1ccccc1 (stereo not given)	18.3	2.5	-15.7	0.9	1.2*	-6.2	101.7	0.3	98.5	0.2
C/C(=N\NC(=O)CSCc1ccccc1Br)c1cccc([N+](=O)[O-])c1	6.5	1.6	-0.2	-42.5	6.5*	-10.3	100.3	-0.2	96.3	0.0
CC(C)NC(=O)C(=O)NNC(=O)C12CC3CC(CC(C3)C1)C2	18.5	-8.7	-16.1	-2.9	2.1*	0.8	111.3	0.3	116.0	0.1
CCCCc1ccc(-c2csc(/C(C#N)=C\c3ccco3)n2)cc1	27.9	18.1	5.2	3.1	0.6*	-5.6	111.5	-0.2	90.9	0.3
COc1cc(NC(=O)C2CCCCN2)ccc1OCC(C)C (stereo not given)	13.2	-0.8	2.9	-1.1	0.5*	-14.0	98.2	-0.2	99.7	-0.1
Cc1nn(C)c(C)c1NC(=O)COc1ccc(F)cc1Br	-22.1	0.7	-14.1	/	0.1	/	/	/	/	/
O=C(c1ccccc1)C1Oc2ccccc2C2CC(c3cccs3)=NN12 (stereo not given)	21.2	2.8	10.4	8.8	1.5*	17.0	119.6	0.0	116.6	-0.1
Cn1nc([N+](=O)[O-])nc1Oc1ccc2ccccc2c1	-6.8	-13.7	22.1	47.2	0.0	-9.8	/	/	/	/
COc1ccc(NC(=O)Cn2cc(S(=O)(=O)Cc3ccccc3)c3ccccc32)c(OC)c1	-14.7	-9.5	4.7	1.6	9.6*	6.5	105.0	-0.1	99.3	-0.3
O=C(NNc1ccccc1)Nc1ccccc1F	24.6	-8.2	47.2	0.7	-0.1	/	/	/	/	/
O=C1OC(c2ccco2)=N/C1=C\c1ccc(-c2cccc(C(F)(F)F)c2)o1	/	1.9	21.0	-12.6	1.2*	1.1	93.3	0.1	112.4	0.1
COc1ccc(CCOC(=O)c2ccc(N)c([N+](=O)[O-])c2)cc1	11.9	2.5	3.0	17.6	6.6*	/	102.2	-0.2	/	-0.1
O=C(Nc1ccccc1N1CCCCC1)c1ccc(-c2ccc(Cl)cc2)o1	/	17.1	-14.4	-3.0	0.1	7.2	/	/	/	/
Cc1cccc(C(=O)N2CCC(=O)N(C(COCc3cccc(C(F)(F)F)c3)Cc3ccccc3)CC2)c1 (stereo not given)	19.1	4.4	191.4	1.2	1.0*	39.1	101.4	-0.1	97.7	0.0
SMILES	CSC inhib	Beta apoptosis	SUMO Mot1 rescue	T cruzi repl	Efflux pump mplx	WT yeast gro inh	Yeast cmpd fluor	CaMdr1 efflux inh	Cdr2 pump inh	Cdr1 pump inh
C=CCc1cccc(CNc2c(C)n(C)n(-c3ccccc3)c2=O)c1O	-8.4	2.1	-6.5	-16.9	0.4	6.9	/	/	/	/
Cc1ccc(C(=O)Nc2nc(-c3cccnc3)cs2)o1	3.2	0.8	211.2	13.9	-0.1	-13.1	/	/	/	/
C=CCc1cccc(CNc2nc3ccccc3n2CC)c1O	/	11.8	28.4	8.0	0.0	10.5	/	/	/	/
O=C(Cc1c2ccccc2nc2ccccc12)c1ccccc1	0.4	3.6	24.7	1.3	15.2*	2.7	92.1	-0.1	105.7	-0.1
Cc1ccc2nc(/C(C#N)=C\c3ccc([N+](=O)[O-])o3)[nH]c2c1	2.8	101.9*	72.0	66.7*	17.7*	4.0	+	7.7	+	0.4
N#C/C(=C\c1ccc([N+](=O)[O-])o1)c1nc2ccccc2[nH]1	?	100.1*	357.0*	48.6	5.1*	95.4	+	3.7	477.7*	2.4
CCOc1ccc(CN(C)CC(=O)Nc2cc(C)c(C)cc2[N+](=O)[O-])cc1	14.2	-1.6	0.4	9.1	-0.1	2.5	/	/	/	/
